These results are taken from PubChem BioAssay.

As usually defined, the viability is a read-out of living cells in per cent, often relative to untreated cells. The inhibition is the change of the read-out against control, counted positive when it falls.

Experiment [1] can be described thus: Her2 expression decrease, cell viability multiplex – SKBR3 breast tumor cells, AlphaScreen, ATP viability, primary screen (AID 461;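 active = Her2 level under about 52% in both replicate screens, with viability over 70% of control, limit read from the data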;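 for Her2 level: lower value means less Her2 protein in the cells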;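 for viability: percent of carrier control wells set as 100% viability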). To be noted: SKBR3 Her2 protein level, 18-24 h, measured here: SKBR3 viability, ATP luminescence, at 10 µM. Background: Alpha assays give light when donor and acceptor beads are brought close together.
The target of experiment [2] is Receptor tyrosine-protein kinase erbB-2 (Homo sapiens) (UniProt P04626). The description is as above. Particulars: 18-24 h, at 10 µM, stronger effect = lower value.
Experiment [3] can be described thus: reduced viability of SK-BR-3 breast cancer cells – cell-based, 24 h, human, pilot screen (AID 572;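 active = viability at or below 10% of carrier control in both of two separate runs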;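 note: compound exposure lasted between 18 and 24 h rather than exactly 24 h; 100% = carrier-treated control wells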). Particulars: SK-BR-3 viability, CellTiter-Glo luminescence, at 10 µM, stronger effect = lower value.
Experiment [4] can be described thus: HUVEC growth inhibition – cell-based, human, primary screen (AID 575;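 active = viability at or below 30% in both replicate assays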;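 note: 100% = median of untreated cell wells with 0.1% DMSO on each plate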). Particulars: HUVEC proliferation, CellTiter-Glo luminescence, 72 h; at 10 µM; stronger effect = lower value. A digest of the protocol:
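Assay system: primary human umbilical vein endothelial cells / Buffer or medium: endothelial basal medium with 2% FBS plus growth supplements / Compound dosing: one dose, 10 µM final, 0.1% DMSO / Timing: 72 h treatment at 37 °C / Signal: CTG luminescence / Benchmarks: 32 DMSO-only cell-control wells (high), 32 MePR drug-control wells (low) per plate / Plate: collagen-coated 384-well format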

A short description of experiment [5]: H69AR cell proliferation blockers – human, duplicate replicates, primary screen (AID 580).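 Note: 100% = mean luminescence of untreated wells and 0% = no signal.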 Particulars: H69AR lung tumor cells viability, ATP luminescence, 72 h; at 10 µM; stronger effect = lower value.
Experiment [6] can be described thus: MRP1 drug-resistance reversers in H69AR cells – cell-based, doxorubicin co-treatment, pilot screen (AID 601;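 active = viability loss from added drug above about 55%, and viability with drug at most 40%, in both replicates, limit read from the data, passing the limit was not always enough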). Particulars: CellTiter-Glo, 72 h, at 10 µM; for differential viability (reversal): stronger effect = higher value. For orientation: Cellular ATP, detected with luciferase, serves as a proxy for viable cell number.
The nature of experiment [7]: yeast transport mutant growth inhibition pilot in 384-well plates, post-Golgi transport modulator project (AID 636; in the data active = inhibition above about 31%). To be noted: absorbance 615 nm, about 18 h, stronger effect = higher value.
The nature of experiment [8]: growth suppression of yeast trafficking mutant, preliminary HTS, modulators of trafficking downstream of Golgi apparatus project, 1536-format plate, OD 615 nm (AID 637; in the data active = inhibition above about 30%). To be noted: yeast transport mutant growth, absorbance 615 nm, 18 h; stronger effect = higher value.
Where [9] appears, read: H69AR cells + 2 uM doxorubicin, measured here: viability with 2 uM doxorubicin, stronger effect = lower value.
Setting [10] is: H69AR cells, compound alone cytotoxicity.

The source made the active and inactive calls.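 Rule for the calls, unless noted: active = viability at or under a set limit in both replicates, limit being median viability minus 3 SD (cut at about 48% in these data, passing the limit was not always enough); inconclusive = at or under the limit in just one replicate; inactive = at or above the limit in both replicates.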

Sequence of Receptor tyrosine-protein kinase erbB-2 (Homo sapiens) (P04626 whole entry, looked up): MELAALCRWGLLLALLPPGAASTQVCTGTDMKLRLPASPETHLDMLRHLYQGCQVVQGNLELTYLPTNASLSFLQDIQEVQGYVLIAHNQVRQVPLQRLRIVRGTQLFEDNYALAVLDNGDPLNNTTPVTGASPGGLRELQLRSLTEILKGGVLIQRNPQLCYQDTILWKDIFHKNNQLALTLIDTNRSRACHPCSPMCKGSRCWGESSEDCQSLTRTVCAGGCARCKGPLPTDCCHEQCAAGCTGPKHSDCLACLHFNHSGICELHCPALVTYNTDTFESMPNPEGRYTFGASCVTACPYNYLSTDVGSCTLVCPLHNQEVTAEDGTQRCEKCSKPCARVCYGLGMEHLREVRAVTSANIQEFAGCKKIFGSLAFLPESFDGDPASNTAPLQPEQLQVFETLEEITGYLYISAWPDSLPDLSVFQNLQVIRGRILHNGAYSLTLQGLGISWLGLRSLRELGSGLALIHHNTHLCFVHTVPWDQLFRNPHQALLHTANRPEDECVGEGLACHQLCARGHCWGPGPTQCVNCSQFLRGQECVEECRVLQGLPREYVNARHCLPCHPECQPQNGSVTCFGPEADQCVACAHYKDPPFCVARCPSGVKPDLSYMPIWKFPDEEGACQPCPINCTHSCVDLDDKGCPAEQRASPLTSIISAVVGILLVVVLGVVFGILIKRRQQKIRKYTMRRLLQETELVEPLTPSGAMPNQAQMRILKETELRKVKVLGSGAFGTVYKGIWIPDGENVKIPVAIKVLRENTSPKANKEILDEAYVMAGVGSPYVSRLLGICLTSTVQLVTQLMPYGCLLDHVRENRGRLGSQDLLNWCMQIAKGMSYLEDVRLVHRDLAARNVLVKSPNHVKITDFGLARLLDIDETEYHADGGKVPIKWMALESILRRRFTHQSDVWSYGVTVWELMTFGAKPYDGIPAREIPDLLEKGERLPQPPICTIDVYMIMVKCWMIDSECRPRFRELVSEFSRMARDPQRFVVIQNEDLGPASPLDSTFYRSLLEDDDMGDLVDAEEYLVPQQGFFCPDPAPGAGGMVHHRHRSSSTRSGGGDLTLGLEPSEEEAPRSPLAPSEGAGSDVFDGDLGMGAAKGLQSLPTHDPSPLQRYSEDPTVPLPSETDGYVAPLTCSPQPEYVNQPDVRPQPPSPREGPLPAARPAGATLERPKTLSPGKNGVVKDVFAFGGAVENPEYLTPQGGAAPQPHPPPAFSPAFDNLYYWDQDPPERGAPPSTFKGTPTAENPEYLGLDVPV

`Cn1c(C(=O)NCC2CCCO2)cc2c(=O)[nH]c3ccccc3c21` (stereo not given): the viability in experiment [1] is 81%; in experiment [3], 81% (inactive); in experiment [4], 108% (inactive); in experiment [5], 88.4% (inactive); in experiment [6] (setting [9]) it was 83.8%; in experiment [6] (setting [10]), 88.4%. In addition, the Her2 level in experiment [2] was 98% (inactive). Besides, the differential viability (reversal) in experiment [6] (H69AR cells + 2 uM doxorubicin) was 4.57% (inactive). Also, the inhibition is -4.67% (inactive) in experiment [7] and -7.05% (inactive) in experiment [8].

On to `COc1ccc(C)cc1NS(=O)(=O)c1ccc(NS(=O)(=O)c2ccc(NC(C)=O)cc2)cc1`, for which the viability was 128% in experiment [1]; 128% (inactive) in experiment [3]; 94.9% (inactive) in experiment [4]; 93.5% (inactive) in experiment [5]; 88.9% in experiment [6] (setting [9]); 93.5% in experiment [6] (setting [10]). The Her2 level in experiment [2] was 104% (inactive). Besides, the differential viability (reversal) in experiment [6] (H69AR cells + 2 uM doxorubicin) was 4.67% (inactive). In addition, the inhibition was -6.67% (inactive) in experiment [7] and 1.29% (inactive) in experiment [8].

Take `COc1ccc2c(c1)n([O-])c1c([n+]2=O)CCC1`: the viability in experiment [1] is 110%; in experiment [3], 110% (inactive); in experiment [4], 109% (inactive); in experiment [5], 100% (inactive); in experiment [6] (setting [9]), 106%; in experiment [6] (setting [10]), 100%. The Her2 level in experiment [2] is 91.5% (inactive). Also, the differential viability (reversal) in experiment [6] (H69AR cells + 2 uM doxorubicin) is -6% (inactive). Besides, the inhibition in experiment [7] is -1.18% (inactive); in experiment [8], -4.55% (inactive).

Take `O=C(Nc1ccccc1N1CCN(c2ccc(F)cc2)CC1)c1ccccc1`: the viability is 95% in experiment [1]; 95% (inactive) in experiment [3]; 78.5% (inactive) in experiment [4]; 93.8% (inactive) in experiment [5]; 84.6% in experiment [6] (setting [9]); 93.8% in experiment [6] (setting [10]). The Her2 level in experiment [2] was 96% (inactive). In addition, the differential viability (reversal) in experiment [6] (H69AR cells + 2 uM doxorubicin) was 9.15% (inactive). Besides, the inhibition in experiment [7] was -5.87% (inactive); in experiment [8] it was 4.13% (inactive).

With `COc1ccc(OC)c(N(CC(=O)N2CCN(c3cc(Cl)ccc3C)CC2)S(C)(=O)=O)c1`, the viability is 100% in experiment [1]; 100% (inactive) in experiment [3]; 78.2% (inactive) in experiment [4]; 75.9% (inactive) in experiment [5]; 72% in experiment [6] (setting [9]); 75.9% in experiment [6] (setting [10]). Also, the Her2 level in experiment [2] was 94% (inactive). In addition, in experiment [6] (H69AR cells + 2 uM doxorubicin), the differential viability (reversal) is 3.83% (inactive). In addition, the inhibition in experiment [7] was -5.53% (inactive); in experiment [8], 0.48% (inactive).

Regarding `CC(=O)Nc1ccc(S(=O)(=O)NCC2CCC(C(=O)NCCCN3CCCC3=O)CC2)cc1` (stereo not given), the viability in experiment [1] is 107%; in experiment [3], 107% (inactive); in experiment [4], 92.4% (inactive); in experiment [5], 94.3% (inactive); in experiment [6] (setting [9]), 87.8%; in experiment [6] (setting [10]), 94.3%. In addition, in experiment [2], the Her2 level is 91.5% (inactive). For the same molecule, the differential viability (reversal) in experiment [6] (H69AR cells + 2 uM doxorubicin) is 6.51% (inactive). Also, the figures for the inhibition in experiment [7] and in experiment [8] were -4.13% (inactive) and 1.45% (inactive), respectively.

`COC(=O)CCC(=O)Nc1cccc(Cl)c1`: the viability is 118% in experiment [1]; 118% (inactive) in experiment [3]; 90.1% (inactive) in experiment [4]; 85.4% (inactive) in experiment [5]; 91.1% in experiment [6] (setting [9]); 85.4% in experiment [6] (setting [10]). Besides, the Her2 level in experiment [2] is 87% (inactive). Besides, the differential viability (reversal) in experiment [6] (H69AR cells + 2 uM doxorubicin) was -5.69% (inactive). In addition, the inhibition in experiment [7] was -0.65% (inactive); in experiment [8], -2.54% (inactive).

For `O=c1c2nnn(Cc3ccccc3)c2ncn1-c1ccccc1`, the viability in experiment [1] is 103%; in experiment [3] it was 103% (inactive); in experiment [4] it was 111% (inactive); in experiment [5], 108% (inactive); in experiment [6] (setting [9]) it was 103%; in experiment [6] (setting [10]) it was 108%. Besides, in experiment [2], the Her2 level is 90.5% (inactive). Also, in experiment [6] (H69AR cells + 2 uM doxorubicin), the differential viability (reversal) is 5.12% (inactive). Besides, the results for the inhibition in experiment [7] and in experiment [8] were -6.27% (inactive) and 4.1% (inactive), respectively.

Consider `Cn1cccc1C1NC(=O)c2c(sc3c2CCC(C(C)(C)C)C3)N1` (stereo not given), for which the viability in experiment [1] was 110%; in experiment [3] it was 110% (inactive); in experiment [4], 125% (inactive); in experiment [5] it was 90.4% (inactive); in experiment [6] (setting [9]), 101%; in experiment [6] (setting [10]) it was 90.4%. The Her2 level in experiment [2] was 77.5% (inactive). Also, the differential viability (reversal) in experiment [6] (H69AR cells + 2 uM doxorubicin) was -11% (inactive). For the same molecule, the figures for the inhibition in experiment [7] and in experiment [8] were -9.86% (inactive) and 1.67% (inactive), respectively.

For `CC(Oc1ccccc1)C(=O)NC1CCN(Cc2ccccc2)CC1` (stereo not given), the viability in experiment [1] was 93%; in experiment [3] it was 93% (inactive); in experiment [4], 90.7% (inactive); in experiment [5], 93.5% (inactive); in experiment [6] (setting [9]), 86.1%; in experiment [6] (setting [10]), 93.5%. Further, the Her2 level in experiment [2] was 83% (inactive). In addition, the differential viability (reversal) in experiment [6] (H69AR cells + 2 uM doxorubicin) was 7.39% (inactive). The inhibition in experiment [7] is -5.6% (inactive); in experiment [8] it was 3.65% (inactive).

Turning to `O=C(Nc1ccc(N2CCOCC2)c(F)c1)c1ccncc1`, the viability in experiment [1] is 97%; in experiment [3] it was 97% (inactive); in experiment [4], 114% (inactive); in experiment [5], 96.6% (inactive); in experiment [6] (setting [9]), 84.2%; in experiment [6] (setting [10]), 96.6%. In addition, in experiment [2], the Her2 level was 99% (inactive). Further, the differential viability (reversal) in experiment [6] (H69AR cells + 2 uM doxorubicin) is 12.5% (inactive). The inhibition in experiment [7] was -4.27% (inactive); in experiment [8] it was 1.64% (inactive).

Regarding `CC(=Nc1ccc(C)c(C)c1)C1=C(O)CCC1=O`, the viability in experiment [1] is 102%; in experiment [3] it was 102% (inactive); in experiment [4] it was 95.1% (inactive); in experiment [5], 94.7% (inactive); in experiment [6] (setting [9]) it was 82.8%; in experiment [6] (setting [10]), 94.7%. For the same molecule, the Her2 level in experiment [2] was 88.5% (inactive). Besides, the differential viability (reversal) in experiment [6] (H69AR cells + 2 uM doxorubicin) was 12% (inactive). Besides, the inhibition is -3.73% (inactive) in experiment [7] and -2.46% (inactive) in experiment [8].

For the molecule `CCOC(=O)CC1=C(C(=O)OCC)C(c2ccc(C)o2)C(C#N)=C(N)O1` (stereo not given), the viability in experiment [1] is 95%; in experiment [3], 95% (inactive); in experiment [4], 107% (inactive); in experiment [5], 85.6% (inactive); in experiment [6] (setting [9]), 77.3%; in experiment [6] (setting [10]), 85.6%. Also, the Her2 level in experiment [2] was 104% (inactive). The differential viability (reversal) in experiment [6] (H69AR cells + 2 uM doxorubicin) was 8.26% (inactive). Also, the inhibition is 0.65% (inactive) in experiment [7] and -9.05% (inactive) in experiment [8].

Turning to `C=CCn1c(CC#N)nnc1N1CCOCC1`, the viability in experiment [1] was 90.5%; in experiment [3], 90.5% (inactive); in experiment [4], 100% (inactive); in experiment [5], 109% (inactive); in experiment [6] (setting [9]), 89.5%; in experiment [6] (setting [10]), 109%. For the same molecule, the Her2 level in experiment [2] was 88% (inactive). Also, the differential viability (reversal) in experiment [6] (H69AR cells + 2 uM doxorubicin) is 19.4% (inactive). Moreover, the inhibition in experiment [7] was -0.68% (inactive); in experiment [8] it was -2.22% (inactive).
